Assay outcomes: PubChem, several laboratories
HSF-1 act – HSF-1 activators, primary screen, NIH3T3-HGL cells, MG132 stress, luminescence, single point. NIH3T3-HGL HSF-1 luciferase reporter, 8 h; 100% = twice DMSO control signal. activation, % at 9 µM. hit rate 1.7% among 300,000. AID 504408, 2011;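 active means mean replicate activation of at least 50% with a set share of replicates each reaching 50%; inconclusive means only one of those two conditions met; inactive means mean below 50% and too few replicates reaching it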;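 further: 0% = median of the neutral control wells and 100% = twice that signal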
HSF1 inhib – HSF1 inhibitors in luciferase reporter cells, primary screen, cell-based, NIH3T3, luminescence. NIH3T3-HGL HSE-luciferase, MG132-induced, luminescence 8 h; active compounds read low. activity change, negative = inhibition, % at 7.5 µM (by protocol). hit rate 0.77% among 300,000. AID 2098, 2009;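 active means more than half of replicate wells show activity change below -50%, luminescence cut by over half; inconclusive means some wells, but at most half, below -50%; inactive means no replicate well below -50%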;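 further: luciferase reports HSF-1 transcriptional activity via heat shock element; 0% = median of DMSO wells and -100% = zero luminescence signal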
HCV core dimer – inhibitors of HCV core protein dimerization, primary screen, biochemical, TR-FRET, high-throughput; TR-FRET GST/Flag-core106 dimerization, 1536-well; hit rate 0.33% among 300,000; inhibition, % at 5 µM;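 active means inhibition above the mean of all tested compounds plus 3 SD, set per screening campaign, cut at about 45% in these data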
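Assay system: Tagged HCV core106 pair (GST and Flag) | Buffer or medium: KF-containing HEPES buffer, pH 7.45, DTT, CHAPS, BSA | Also added: Eu donor and XL665 acceptor anti-tag antibodies | Dosing: One concentration, 5 µM, in 0.5% DMSO | Timing: 4 h at 22.5 °C | Technique: TR-FRET 671 and 617 nm emission | Repeats: Singlicate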
ALR H2O2 inh – inhibitors of human ALR sulfhydryl oxidase, primary screen, biochemical, H2O2 detection, HRP-luminol luminescence, single point; purified ALR, DTT oxidation; FAD-linked sulfhydryl oxidase ALR (Homo sapiens), P55789; AID 485317, 2010; inhibition, % (concentration not given with the values); hit rate 3.8% among 290,000;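 active means mean replicate inhibition above about 79%, with every replicate also reaching it, limit read from the data; inconclusive means only one of the two criteria met; inactive means mean below limit and not every replicate reaching it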
Target sequence (P55789 whole entry, looked up): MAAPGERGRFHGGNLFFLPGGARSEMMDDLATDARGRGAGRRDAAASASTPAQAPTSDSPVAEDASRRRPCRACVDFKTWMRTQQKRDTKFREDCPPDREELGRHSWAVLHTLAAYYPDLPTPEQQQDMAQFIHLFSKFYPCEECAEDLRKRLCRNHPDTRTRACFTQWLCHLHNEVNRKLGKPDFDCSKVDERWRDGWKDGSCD
PHOSPHO1 inh – PubChem AID 1565; recombinant PHOSPHO1, absorbance phosphatase assay; inhibition, % at 13.3 µM; hit rate 1.1% among 290,000; in the data active means inhibition above about 60%
Target sequence (Q8TCT1 whole entry, looked up): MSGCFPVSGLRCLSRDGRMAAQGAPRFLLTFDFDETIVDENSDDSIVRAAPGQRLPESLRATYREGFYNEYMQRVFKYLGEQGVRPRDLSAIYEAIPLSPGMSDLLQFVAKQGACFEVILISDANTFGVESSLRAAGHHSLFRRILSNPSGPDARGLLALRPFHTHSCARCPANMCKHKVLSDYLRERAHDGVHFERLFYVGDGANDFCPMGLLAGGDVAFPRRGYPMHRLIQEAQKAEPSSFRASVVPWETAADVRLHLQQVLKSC
AI-2 QS modul – Vibrio harveyi AI-2 quorum sensing modulators, primary screen, JMH597 strain, luminescence/OD600 ratio. hit rate 0.4% among 300,000. AID 2094, 2009. activity change, % at 7.5 µM. Vibrio harveyi JMH597 AI-2 luminescence/OD600 ratio, 9 h; active compounds read low; strain lacks LuxN and CqsS sensors; 0 = neutral-control median; in the data active means activity change below about -75%, passing the limit was not always enough; inconclusive means no clear call, values can overlap the other calls;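 further: luminescence divided by OD600 gain over 9 h not by final OD600 alone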
* hit, by the source's call. Rows were chosen to be rich in hits. Some 6.8% of all compounds tested hit in one or more screens of this group.

Results for CCN(CC)C(=O)CSC1=N/C(=C/c2ccco2)C(=O)N1c1ccc(OC)c(Cl)c1 ?
HSF-1 act: 66.7*; HSF1 inhib: 44.7; HCV core dimer: 51.4*; ALR H2O2 inh: 97.5*; PHOSPHO1 inh: -11.1; AI-2 QS modul: 16.5

What do the screens show for `CC(Nc1nc(N2CCNCC2)nc2ccccc12)c1ccccc1` (stereo not drawn)?
HSF-1 act: -19.3; HSF1 inhib: -3.1; HCV core dimer: -0.3; ALR H2O2 inh: -1.6; PHOSPHO1 inh: 0.1; AI-2 QS modul: 0.6

Results for COc1ccccc1CN1C(=NC(=O)CCC2CCCC2)SC2CS(=O)(=O)CC21 (stereo not drawn) ?
HSF-1 act: -0.8; HSF1 inhib: -0.6; HCV core dimer: 12.2; ALR H2O2 inh: 2.8; PHOSPHO1 inh: 27.9; AI-2 QS modul: 10.2

How did C=CCC(=O)NC1CC(C)(C)Cc2c1cnn2-c1ccccc1C (stereo not drawn) do in these assays?
HSF-1 act: -7.0; HSF1 inhib: 0.9; HCV core dimer: 1.4; ALR H2O2 inh: -7.8; PHOSPHO1 inh: 44.4; AI-2 QS modul: 13.7

How did COc1cc(-c2cc(C(=O)O)c3c(OC)c(OC)c(OC)cc3n2)ccc1O do in these assays?
HSF-1 act: 6.4; HSF1 inhib: -8.7; HCV core dimer: -6.1; ALR H2O2 inh: 97.8*; PHOSPHO1 inh: 43.3; AI-2 QS modul: 0.4

How did Nc1ccccc1O do in these assays?
ALR H2O2 inh: -39.8

Results for Cn1nc(-c2ccc3c(c2)OCCO3)c2ccccc2c1=O ?
HSF-1 act: -4.4; HSF1 inhib: -13.3; HCV core dimer: -2.3; ALR H2O2 inh: -2.4; PHOSPHO1 inh: 39.7; AI-2 QS modul: 30.7

How did O=C(CN1C(=O)c2ccccc2S1(=O)=O)c1ccc2c(c1)OCCCO2 do in these assays?
HSF-1 act: -89.7; HSF1 inhib: -87.7*; HCV core dimer: -2.1; ALR H2O2 inh: -4.5; PHOSPHO1 inh: 11.7; AI-2 QS modul: -14.3

What do the screens show for `S=c1[nH]nc(-c2ccc3ccccc3n2)n1-c1ccccc1`?
HSF-1 act: -6.8; HSF1 inhib: -4.3; HCV core dimer: 7.4; ALR H2O2 inh: 2.8; PHOSPHO1 inh: -15.0; AI-2 QS modul: -2.1

What do the screens show for `CSc1ccccc1C(=O)NCc1ccc(C)cc1`?
HSF-1 act: 10.6; HSF1 inhib: -2.3; HCV core dimer: -0.1; ALR H2O2 inh: 0.6; PHOSPHO1 inh: 17.0; AI-2 QS modul: 6.8

What do the screens show for `CCCNC(=S)NC1CC2CCCC(C1)N2Cc1ccc(F)cc1` (stereo not drawn)?
HSF-1 act: -68.9; HSF1 inhib: -61.3*; HCV core dimer: 1.2; PHOSPHO1 inh: 34.8; AI-2 QS modul: 8.7

How did COc1cc(/C=C/CN2CCC(CO)(CC3CCCCO3)CC2)ccc1O (stereo not drawn) do in these assays?
HSF-1 act: 2.3; HSF1 inhib: -7.3; HCV core dimer: 1.4; ALR H2O2 inh: 91.7*; PHOSPHO1 inh: 47.1; AI-2 QS modul: 15.3

Results for CCCCc1nc2sc3c(SCCN(C)C)ncnc3c2c2c1CCC2 ?
HSF-1 act: 15.1; HSF1 inhib: -2.4; HCV core dimer: 3.4; ALR H2O2 inh: -1.3; PHOSPHO1 inh: 43.0

How did Cc1ccc(CC2CC(=O)N(Cc3ccco3)C2=O)cc1 (stereo not drawn) do in these assays?
HSF-1 act: 72.7*; HSF1 inhib: 41.7; HCV core dimer: 28.0; ALR H2O2 inh: 10.6; PHOSPHO1 inh: -33.3; AI-2 QS modul: 4.6

Results for CC(=O)Nc1ccc(NC2=CC(=O)c3ccccc3C2=O)cc1 ?
HSF-1 act: 76.9*; HSF1 inhib: 31.9; HCV core dimer: -56.9; ALR H2O2 inh: -8.5; AI-2 QS modul: -0.3

How did CCOc1ccc(S(=O)(=O)NN)cc1 do in these assays?
HSF-1 act: 8.0; HSF1 inhib: -1.5; HCV core dimer: 0.6; ALR H2O2 inh: 41.9; PHOSPHO1 inh: 92.4*; AI-2 QS modul: 35.7

Results for CCOc1ccc(S(=O)(=O)NCc2cccnc2)cc1C(C)C ?
HSF-1 act: 13.5; HSF1 inhib: 0.9; HCV core dimer: -3.8; PHOSPHO1 inh: 54.8; AI-2 QS modul: 18.9

Results for CCOC(=O)C1(Cc2cccc(Cl)c2)CCCN(C(=O)c2ccoc2C)C1 (stereo not drawn) ?
HSF-1 act: 28.3; HSF1 inhib: 6.7; ALR H2O2 inh: 14.4; PHOSPHO1 inh: 61.0*; AI-2 QS modul: 102.7

Results for CCn1c(=O)cc(SCC(=O)N2CCOCC2)c2ccccc21 ?
HSF-1 act: 11.4; HSF1 inhib: 2.7; HCV core dimer: 1.0; ALR H2O2 inh: -1.5; PHOSPHO1 inh: -0.5; AI-2 QS modul: 0.5

How did CCc1ccc(-c2nc(CS(=O)CC(=O)O)c(C)o2)cc1 (stereo not drawn) do in these assays?
HSF-1 act: -23.3; HSF1 inhib: -1.4; HCV core dimer: 3.8; ALR H2O2 inh: 99.3*; PHOSPHO1 inh: 32.2; AI-2 QS modul: 18.2

What do the screens show for `COc1ccc(C(=O)Nc2ccccc2)cc1NC(=O)c1cccs1`?
HSF-1 act: 12.5; HSF1 inhib: -2.7; ALR H2O2 inh: 9.3; PHOSPHO1 inh: 51.4; AI-2 QS modul: 17.1

Results for COc1ccccc1OC(C)C(=O)N1CCC(Cc2ccccc2)CC1 (stereo not drawn) ?
HSF-1 act: 26.6; HSF1 inhib: 1.2; HCV core dimer: -2.7; ALR H2O2 inh: -50.5; PHOSPHO1 inh: 31.0

What do the screens show for `COc1ccc2cc([C@H](C)C(=O)N(C)Cc3ccccc3N3CCCC3)ccc2c1`?
HSF-1 act: -5.8; HSF1 inhib: 3.9; HCV core dimer: 7.6; ALR H2O2 inh: -18.1; PHOSPHO1 inh: -2.8; AI-2 QS modul: 10.9

Results for COc1cccc(-c2nc(-c3ccccn3)no2)c1 ?
HSF-1 act: -12.2; HSF1 inhib: -10.2; HCV core dimer: -6.9; ALR H2O2 inh: 1.2; PHOSPHO1 inh: 36.6; AI-2 QS modul: 9.5

How did NC(=O)c1ccsc1NC(=O)COC(=O)c1ccc(Cl)nc1 do in these assays?
HSF-1 act: 2.0; HSF1 inhib: -1.2; HCV core dimer: 19.6; ALR H2O2 inh: -1.3; AI-2 QS modul: 38.4

Results for NS(=O)(=O)c1ccc(NC2=CC(=O)C(=O)c3ccccc32)cc1 ?
HSF-1 act: -64.9; HSF1 inhib: -70.0*; HCV core dimer: 1.5; ALR H2O2 inh: -9.2; PHOSPHO1 inh: 14.9; AI-2 QS modul: 13.3

Results for COc1ccccc1CCC(=O)Nc1ccc(C)cc1Cl ?
HSF-1 act: 29.2; HSF1 inhib: 18.3; HCV core dimer: -0.2; ALR H2O2 inh: -5.2; PHOSPHO1 inh: 25.6; AI-2 QS modul: 4.1
